Experimental data taken from ChEMBL document CHEMBL3877270, “Biological and structural studies of phosphonium 'masked thiolate' compounds” (Eur J Med Chem, 2017).

Assays:
[1] = Cytotoxicity against human PC3 cells measured at 72 hrs post dose by Celltiter-Glo luminescent cell viability assay; assay type: functional, cell-based; settings: PC-3, 72 h
In short: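 PC3 cells (ATCC; DMEM GlutaMAX high glucose, 10% heat-inactivated FBS, pen/strep, 37 °C, 5% CO2) seeded 10,000/well, adhered overnight, then exposed 0–1000 µM for 24, 48, 72 h. Viability by CellTiter-Glo ATP luminescence after 30 min room-temperature equilibration. Vehicle controls at 0.1–0.001% DMSO. Quadruplicate wells, 3 independent experiments (n = 12). Normalised to control; IC50 from curve fit.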

[2] = Aqueous solubility of the compound; assay type: physicochemical; settings: buffer
[3] = Drug uptake in human PC3 cells measured after 90 mins by MALDI-TOF-MS analysis; assay type: ADME, cell-based; settings: pc-3, 1.5 h
In short: (§1)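 Trypsinised PC3 cells washed in PBS, resuspended in low-K+ HEPES buffer pH 7.4, 0.5×10^6 cells incubated with compound at 5 µM final, 37 °C, 0–120 min. Cells washed in cold PBS, lysed in cold water, lysate spiked with tetraphenylphosphonium bromide internal standard, α-CHCA matrix, positive-ion MALDI-TOF-MS. Amount from calibration curve built in PC3 lysate; triplicate analyses, three independent experiments.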

[4] = Drug uptake in human PC3 cells measured after 10 mins by MALDI-TOF-MS analysis; assay type: ADME, cell-based; settings: pc-3, 10 min; in short: as §1
[5] = Drug uptake in human PC3 cells measured after 30 mins by MALDI-TOF-MS analysis; assay type: ADME, cell-based; settings: pc-3, 0.5 h; in short: as §1
[6] = Drug uptake in rat C6 cells at 10 uM measured after 10 to 90 mins by MALDI-TOF-MS analysis relative to tetraphenylphosphonium cation; assay type: ADME, cell-based; settings: c6, 10 µM

Row | solubility [2] | SMILES | IC50 [1] | further results
1 | – | Cc1ccc(-c2nc([P+](c3ccccc3)(c3ccccc3)c3ccccc3)c[se]2)cc1 | 0.4 µM | –
2 | – | C/C(N)=C/[P+](c1ccccc1)(c1ccccc1)c1ccccc1 | 8 µM | –
3 | Soluble | CC(=O)SCCC[P+](c1ccc(F)cc1)(c1ccc(F)cc1)c1ccc(F)cc1.[Br-] | 252 µM | Drug uptake [3]: Active
4 | Soluble | CC(=O)SCCC[P+](c1ccccc1)(c1ccccc1)c1ccccc1.[Br-] | 67 µM | Drug uptake [4]: Active; Drug uptake [5]: Active
5 | – | Fc1ccc([P+](c2ccccc2)(c2ccccc2)c2ccccc2)cc1 [BFPET] | – | Drug uptake [6]: 80%
